Sampled rows, rich in hits. Any-hit rate of the full collection: about 1.1%.
Diaphorase act – compounds boosting diaphorase resazurin reduction – biochemical, uHTS, resorufin fluorescence, counter-screen for diaphorase-coupled primary assays, primary screen; Diaphorase/resazurin coupled assay, 16 min; hits give high values; 1 = vehicle wells, 0 = NADH-free wells; activation factor at 20 µM; hit rate 0.005% among 190,000;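 active = diaphorase activity raised at least twofold by the compound at 20 µM; inactive = activation factor below 2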
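Measured by – red resorufin fluorescence at 544/590 nm excitation/emission · Test system – Clostridium kluyveri diaphorase, purified enzyme · Incubation – reaction time 16 min, room temperature · Buffer or medium – 50 mM HEPES pH 7.4 with 4.542 mM MgCl2, 0.005% Tween 20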
PMI act – activators of human PMI, primary screen, biochemical, fluorescence intensity, near-Km mannose 6-phosphate; Mannose-6-phosphate isomerase (Homo sapiens), P34949; hit rate 0.005% among 190,000; activation factor at 20 µM; purified human PMI, coupled resazurin fluorescence, 20 min; hits give high values; 1 = vehicle control, 0 substrate-free wells;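 active = activation factor of 2 or more at 20 µM, relative to plate controls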
Target sequence (P34949 whole entry, looked up): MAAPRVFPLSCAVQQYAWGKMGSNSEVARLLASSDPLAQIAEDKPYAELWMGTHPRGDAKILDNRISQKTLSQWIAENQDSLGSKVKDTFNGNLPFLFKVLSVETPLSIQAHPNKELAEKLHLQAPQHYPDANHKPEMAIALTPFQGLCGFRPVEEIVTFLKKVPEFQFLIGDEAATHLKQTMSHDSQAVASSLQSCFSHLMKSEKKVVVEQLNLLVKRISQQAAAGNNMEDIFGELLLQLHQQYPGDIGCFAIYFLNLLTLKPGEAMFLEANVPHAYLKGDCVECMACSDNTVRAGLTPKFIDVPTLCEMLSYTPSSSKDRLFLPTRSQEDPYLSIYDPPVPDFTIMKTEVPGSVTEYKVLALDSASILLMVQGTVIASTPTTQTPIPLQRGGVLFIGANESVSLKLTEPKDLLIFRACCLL
G6PDH counter – L. mesenteroides G6PDH inhibitors, counter-screen for G6PDH-coupled screening assays, biochemical, Leuconostoc mesenteroides enzyme; AID 1020, 2008; glucose-6-phosphate dehydrogenase [Leuconostoc mesenteroides]; Purified L. mesenteroides G6PDH, diaphorase/resazurin coupled fluorescence, 45 min; hit rate 0.12% among 200,000; inhibition, % at 5 µM; in the data active = inhibition above about 50%
PMI act satM6P – human PMI activators, high substrate, primary screen, biochemical, fluorescence intensity, near-saturating mannose 6-phosphate; Mannose-6-phosphate isomerase (Homo sapiens), P34949; coupled PMI enzyme assay, resazurin fluorescence, 20 min; hits give high values; 1 = untreated enzyme, 0 = substrate-free blank; activation factor at 20 µM; hit rate 0.34% among 190,000; AID 1216, 2008;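 active = activation factor of 2 or more at 20 µM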
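Material: human phosphomannose isomerase with PGI, G6PDH, diaphorase coupling enzymes / Reagent: Man-6-P substrate 1.0 mM / Dosing: single compound dose of 20 µM, 1% DMSO final / Incubation: enzyme reaction with compound 20 min at room temperature / Signal: resorufin fluorescence (Ex 544/Em 590 nm) from resazurin via diaphorase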
Diaphorase inh – diaphorase inhibitors and chemical oxidizers, primary screen, counter-screen for diaphorase-coupled primary assays, biochemical, uHTS, resorufin fluorescence; diaphorase resazurin-to-resorufin fluorescence, NADH, 16 min; bacterial (C. kluyveri) enzyme, not human; inhibition, % at 20 µM; hit rate 0.69% among 190,000;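 active = primary screen inhibition at 20 µM above a set limit, cut at about 50% in these data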;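 note: plate controls were DMSO with full reaction for no effect and wells lacking NADH for full effect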
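System: Bacterial diaphorase enzyme (C. kluyveri) | Incubation: 16-min room-temperature incubation before reading | Benchmarks: No-NADH positive control and DMSO neutral control | Measured by: Resorufin fluorescence 544/590 nm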
* marks the source's active call; other numbers are inactive results.

What do the screens show for `O=C(/C=C/c1ccccc1)NC(=S)NNC(=O)c1ccco1`?
Diaphorase act: 0.5; PMI act: 1.1; G6PDH counter: 1.5; PMI act satM6P: 1.1; Diaphorase inh: 52.3*

How did Cc1cc(OCCCCn2ccnc2)cc(C)c1Cl do in these assays?
Diaphorase act: 1; PMI act: 1.1; G6PDH counter: 6.3; PMI act satM6P: 1; Diaphorase inh: -2.9

What do the screens show for `O=C(Cn1cnc2scc(-c3cccc([N+](=O)[O-])c3)c2c1=O)NCc1ccco1`?
Diaphorase act: 0.7; PMI act: 1; G6PDH counter: 2.9; PMI act satM6P: 0.8; Diaphorase inh: 29.8

What do the screens show for `CCOC(=O)C1=C(O)/C(=C/c2ccc(OCC(=O)O)c(OCC)c2)SC1=Nc1ccc(C)cc1`?
Diaphorase act: 0.4; PMI act: 1; G6PDH counter: 14.9; PMI act satM6P: 0.9; Diaphorase inh: 62.1*

How did O=C(COC(=O)C(O)c1ccccc1)NC12CC3CC(CC(C3)C1)C2 (stereo unspecified) do in these assays?
Diaphorase act: 0.8; PMI act: 1; G6PDH counter: -1.9; PMI act satM6P: 1; Diaphorase inh: 15.0

How did CC1=C/C(=N\OS(=O)(=O)c2ccccc2)C(C)=CC1=O do in these assays?
Diaphorase act: 0; PMI act: -0.1; G6PDH counter: 4.4; PMI act satM6P: 0.1; Diaphorase inh: 100.5*

What do the screens show for `Cc1n[nH]c(C)c1CCN(C)Cc1cn(C)nc1-c1ccccc1F`?
Diaphorase act: 1; PMI act: 1; G6PDH counter: 10.9; PMI act satM6P: 1; Diaphorase inh: 4.3

How did CCOC(=O)N1CCC(N2C(=O)c3ccccc3C2Nc2ccc(S(=O)(=O)N3CCOCC3)cc2)CC1 (stereo unspecified) do in these assays?
Diaphorase act: 0.9; PMI act: 1.1; G6PDH counter: 2.0; PMI act satM6P: 1; Diaphorase inh: 6.8

Results for O=C(Nc1ccccc1N1CCCC1)c1cccnc1 ?
Diaphorase act: 0.9; PMI act: 1.6; G6PDH counter: 4.6; PMI act satM6P: 2.1*; Diaphorase inh: 14.1

How did O=C(O)C(O)Cc1c[nH]c2ccccc12 (stereo unspecified) do in these assays?
Diaphorase act: 1; PMI act: 1.1; G6PDH counter: 1.6; PMI act satM6P: 1.1; Diaphorase inh: 3.7

What do the screens show for `CN1C(=O)CC(Nc2cccc3cccc(N)c23)C1=O` (stereo unspecified)?
Diaphorase act: 0.3; PMI act: 0.6; G6PDH counter: 22.2; PMI act satM6P: 0.5; Diaphorase inh: 66.8*

What do the screens show for `CCN(CC#CCC(O)(c1ccccc1)C1CCCC1)C(C)C` (stereo unspecified)?
Diaphorase act: 0.9; PMI act: 0.9; G6PDH counter: 7.8; PMI act satM6P: 1; Diaphorase inh: 9.1

What do the screens show for `N#Cc1c(NC(=O)CSc2ncnc3sccc23)oc(-c2ccco2)c1-c1ccco1`?
Diaphorase act: 0.4; PMI act: 1.3; G6PDH counter: 19.3; PMI act satM6P: 0.9; Diaphorase inh: 59.8*

How did CCN(CC)S(=O)(=O)c1ccc(NC(=O)COC(=O)c2ccc(NC(=O)CC#N)cc2)cc1 do in these assays?
Diaphorase act: 1; PMI act: 1.1; G6PDH counter: 2.1; PMI act satM6P: 1; Diaphorase inh: -2.4

How did CCOC(=O)C1CCN(Cc2ccc(O)c3ncccc23)CC1 do in these assays?
Diaphorase act: 0.3; PMI act: 0.3; G6PDH counter: 50.3*; PMI act satM6P: 0.3; Diaphorase inh: 72.7*

Results for CSC1=NSC2=NC(=O)/C(=C\c3coc4ccccc4c3=O)C(=N)N12 ?
Diaphorase act: 0.7; PMI act: 1.3; G6PDH counter: 9.3; PMI act satM6P: 1.7; Diaphorase inh: 27.5

How did COc1cc2c(cc1NC(=O)C(C)Sc1ccc(C)cc1)oc1ccccc12 (stereo unspecified) do in these assays?
Diaphorase act: 0.2; PMI act: 0.8; G6PDH counter: -0.4; PMI act satM6P: 0.8; Diaphorase inh: 75.9*

What do the screens show for `Cc1ccc(NC(=O)c2ccc(Br)o2)cc1S(=O)(=O)N(C)C`?
Diaphorase act: 1; PMI act: 1.2; G6PDH counter: 7.2; PMI act satM6P: 1.2; Diaphorase inh: 0.0

Assay outcomes from PubChem.
